High-throughput results from PubChem BioAssay.
CHT block = inhibits the human high affinity choline transporter; Q9GZV3; CHT-expressing cells, membrane potential dye, choline response; active compounds read low; B-score at 10 µM; 0.86% of 310,000 active; AID 488975;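 active = B-score over 3 SD under the library average, and starting fluorescence ratio not unusually high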;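 also: choline stimulus applied at its EC90 after an EC20 pre-addition; B-score computed on integrated fluorescence ratio after choline addition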
Target sequence (Q9GZV3 whole entry, looked up): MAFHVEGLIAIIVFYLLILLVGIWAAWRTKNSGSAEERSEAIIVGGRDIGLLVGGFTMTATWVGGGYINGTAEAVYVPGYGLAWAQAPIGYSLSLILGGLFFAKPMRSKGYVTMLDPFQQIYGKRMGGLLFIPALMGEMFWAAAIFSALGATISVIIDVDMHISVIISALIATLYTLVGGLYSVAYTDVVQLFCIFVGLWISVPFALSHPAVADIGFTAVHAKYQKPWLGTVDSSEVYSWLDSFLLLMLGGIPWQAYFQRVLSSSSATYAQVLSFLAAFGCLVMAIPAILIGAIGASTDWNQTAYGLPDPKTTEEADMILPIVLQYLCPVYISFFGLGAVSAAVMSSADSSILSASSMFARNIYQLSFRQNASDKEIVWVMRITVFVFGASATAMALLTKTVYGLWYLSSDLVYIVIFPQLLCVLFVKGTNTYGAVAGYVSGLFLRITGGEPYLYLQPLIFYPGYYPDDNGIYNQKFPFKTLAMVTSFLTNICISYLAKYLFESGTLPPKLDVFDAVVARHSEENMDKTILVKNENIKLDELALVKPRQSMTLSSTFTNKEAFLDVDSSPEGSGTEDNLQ
procasp7 counter = counter-screen for procaspase-3 activators: activators of human procaspase-7. recombinant procaspase-7, Ac-DEVD-pNA absorbance 405 nm; D23A/D198A/D206A triple mutant, cannot self-cleave; scale: DMSO 0, 5 µM enzyme 100. activation, % at 8.5 µM. 0.093% of 330,000 active;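 active = percent activation above the screen-wide mean plus 3 SD, cut at about 25% in these data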
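Assay system: Uncleavable procaspase-7 mutant enzyme; Input: 2 µM procaspase-7 mutant as dispensed; Also added: DEVD-pNA substrate; Medium: Zinc-free HEPES pH 7.4 with 300 mM NaCl, 0.01% Triton X-100; Timing: 1 h compound preincubation, 2 h substrate cleavage, 25 °C; Measured by: Epi-absorbance of released pNA at 405 nm, two timepoints.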
CHT PAM = allosteric activators of human choline transporter CHT; Q9GZV3; CHT-expressing cells, membrane potential dye, choline EC20; active compounds read high; LV-AA mutant CHT in HEK293 cells; B-score at 10 µM; 0.49% of 310,000 active;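 active = initial fluorescence not abnormally high and integrated response B-score, plate-corrected, over 3 SD above library mean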
procasp3 activ = activates human procaspase-3; P42574; recombinant procaspase-3 D3A, Ac-DEVD-pNA absorbance 405 nm; activation, % at 8.5 µM; 0.11% of 330,000 active;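 active = activation above the mean of all tested compounds plus 3 SD, cut at about 21% in these data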;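 also: 0% = DMSO alone and 100% = DMSO wells spiked with extra 5 µM PC-3 D3A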
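Assay system: Procaspase-3 D3A mutant, all three cleavage aspartates alanine. Buffer or medium: Zinc-free HEPES saline buffer with Triton X-100. Times: 1 h compound preincubation, 2 h substrate hydrolysis at 25 °C. Measured by: 405 nm absorbance of p-nitroaniline, reads at 0 and 120 min. Read-out basis: percent activation relative to control range. Replicates: singlicate.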
CHT activ conf = confirmation of human choline transporter (CHT) activators; shares compounds with CHT PAM; 91% of 2,500 active; CHT-expressing cells, membrane potential dye fluorescence (FDSS); % of choline EC20–EC90 response window; HEK293 expressing CHT LV-AA mutant; choline added at its EC20; AID 504833; activation, % at 10 µM;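 active = primary screen active, with duplicate mean activation above negative control mean plus 3 SD, cut at about 11% in these data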
HEK293 MP dye = CHT activator counter-screen hit in parental HEK293 cells; ratio readout change at 10 µM, hits read low; AID 623908; 62% of 2,500 active; shares compounds with CHT PAM; membrane potential dye fluorescence (FDSS); measured after EC20 choline addition;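 active = duplicate-averaged ratio beyond 3 SD from buffer wells, up or down, though filed actives are nearly all decreases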
An asterisk follows results filed as active; i = inactive; . = no result given. Shown are actives, neighbours in structure and some others; about 1.3% of the full set was active somewhere.

SMILES	CHT block	procasp7 counter	CHT PAM	procasp3 activ	CHT activ conf	HEK293 MP dye
Nc1nonc1C(=O)NCCNCc1ccccc1OCc1ccccc1F	i	8	6.3*	7	16*	i
C/C(=N/NC(=O)c1cnccn1)c1ccncc1	i	-3	6.4*	-2	49*	-40*
CC1CCN(C(=O)CSc2nc(C(C)C)nc3c2c(=O)n(C)c(=O)n3C)CC1	i	-12	i	-1	.	.
COC(=O)c1ccc(N2CCN(C)CC2)c(NC(=O)COc2ccc(OC)cc2)c1	i	-2	9.2*	2	69*	-65*
Cc1noc(C)c1CSc1nc2ccccc2c(=O)n1-c1ccc(F)cc1F	i	11	11*	-4	10	i
CCOc1ccc(C(=O)NCC(=O)N2CCc3ccccc3C2)cc1OCC	i	13	i	-4	.	.
O=[N+]([O-])c1cc(Cl)ccc1N1CCN(c2cccc(C(F)(F)F)c2)CC1	i	-4	i	7	.	.
Cc1cc(OCC(=O)NC2CC(C)(C)NC(C)(C)C2)c2c(C)c(C)c(=O)oc2c1	i	-4	9.2*	-4	49*	-48*
CN1CCN(C(=O)CSc2nc(-c3ccncc3)ccc2C#N)CC1	i	-3	8.1*	1	44*	-37*
COc1ccccc1CNC(=O)COc1cc2c(c3oc(=O)cc(C)c13)CCC(C)(C)O2	i	-8	i	-1	24*	i
COc1cc2c(cc1CNC[C@H]1O[C@@H](n3cnc4c(N)ncnc43)[C@H](O)[C@@H]1O)OCO2	.	-5	.	2	.	.
CCCCCCCNC(=O)CN1C(=O)CSc2ccc(S(=O)(=O)N3CCOCC3)cc21	i	4	i	-5	.	.
COc1ccc(NS(=O)(=O)c2cc(NC(=O)COc3ccc(OC)cc3)ccc2N2CCOCC2)cc1	.	1	.	14	.	.
COc1ccc(C(CNc2ncnc3sc(C)c(C)c23)N(C)C)cc1 (stereo unspecified)	i	0	i	9	.	.
O=C(CN1CCN(CN2C(=O)NC3(CCCCCC3)C2=O)CC1)Nc1ccc(F)cc1	.	3	.	6	.	.
COc1ccc2c(c1)c1c3n2CCN(C)C3=NCC1	i	15	i	12	53*	-60*
Cc1cc(Nc2ccccc2)c2c([N+](=O)[O-])ccc(C)c2n1	i	0	i	2	.	.
O=C(c1ccc2c(c1)OCO2)C1CCCN(Cc2ccccc2OC(F)F)C1 (stereo unspecified)	i	7	i	1	.	.
NC(=O)c1nc(C(=O)N2CCN(c3ccccc3)CC2)c2ccccc2n1	.	-5	.	6	.	.
c1ccc(-c2c[n+]3c(n2-c2ccccc2)SCC3)cc1	i	3	6.6*	7	49*	-33*
Oc1ccc(/C=N/NC(=S)NCc2ccco2)cc1	i	-3	i	4	.	.
CC(=O)N1CC(C)Sc2ccc(S(=O)(=O)NC3CCCCC3C)cc21 (stereo unspecified)	i	5	i	1	.	.
COc1ccc(C2c3cc(OC)c(OC)cc3CCN2C(=O)c2cccc([N+](=O)[O-])c2)cc1OC (stereo unspecified)	i	4	i	3	29*	i
O=C(NN=C1CCCC1)c1ccccc1OCc1ccc(Cl)cc1	i	-3	10*	11	13*	i
c1cc2c3c(cccc3c1)C(N1CCOCC1)=N2	i	-5	8.5*	-7	56*	-68*
SMILES	CHT block	procasp7 counter	CHT PAM	procasp3 activ	CHT activ conf	HEK293 MP dye
COc1ccc(-n2c(-c3ccc(Br)cc3)c[n+]3c2CCCCC3)cc1	i	-1	11*	10	62*	i
COc1ccc(NC(=O)c2ccco2)cc1NC(=O)c1ccccc1[N+](=O)[O-]	i	-6	i	9	.	.
CCOC(=O)c1ncccc1NC(=O)CC(=O)Nc1cccnc1C(=O)OCC	i	3	i	-9	32*	-36*
Cc1cc(C)c2c(n1)nn1c(NCCOCCO)cc(C)nc21	i	2	8.5*	4	75*	-63*
COc1ccc(CCNS(=O)(=O)c2c(C)[nH]c(C)c2C(=O)N2CCCCC2)cc1OC	i	5	i	6	.	.
CNc1cc(C)nc(N2CCOCC2)n1	i	8	i	2	53*	-43*
Cc1cc(C)n2c(Br)c(CN3CCCC(C)C3)nc2n1 (stereo unspecified)	i	15	6.6*	8	29*	-51*
CC(=O)N1CCN(C2=Nc3cccc4cccc2c34)CC1	i	-22	9.8*	-14	52*	-77*
CC(C)Cc1nnc(NC(=O)c2cc([N+](=O)[O-])ccc2N2CCOCC2)s1	i	-5	i	3	.	.
C[C@H](CO)N1C[C@H](C)[C@@H](CN(C)Cc2ccc(Cl)c(Cl)c2)Oc2c(NS(=O)(=O)c3cccs3)cccc2C1=O	.	10	.	2	.	.
c1ccc(CC2CCN(C3=Nc4cccc5cccc3c45)CC2)cc1	i	-4	i	1	.	.
CN(C)C(/C=C/Nc1ccc(Br)cc1)=C(C#N)C#N	i	12	7.3*	0	20*	-50*
C=CCOC(=O)c1cn(CC)c2nc(C)ccc2c1=O	i	1	10*	-2	73*	-67*
Cc1ccc(-c2cc3cccc[n+]3cc2-c2ccc(C)cc2)cc1	i	2	8.2*	7	63*	-39*
CCNc1cc2n(c(=O)n1)CCc1cc(OC)c(OC)cc1-2	i	9	i	15	.	.
O=C(Cc1ccc(Cl)cc1)Nc1ccc(S(=O)(=O)Nc2cnc3ccccc3n2)cc1	i	0	i	5	.	.
CC(C)(C)OC(=O)NCCCC[C@@H](C(=O)NCCCCCCCCCCC(=O)N1CCN(C(=O)OC(C)(C)C)CC1)n1cc(CCO)nn1	i	10	i	3	.	.
Cc1ccn2c(Nc3ccccc3)c(-c3ccccn3)nc2c1	i	4	i	-24	.	.
O=C(CC1C=Cc2ccccc2N1C(=O)c1ccccc1)c1ccccc1 (stereo unspecified)	i	-1	10*	-2	26*	i
Cc1ccnc(NC(=O)c2ccc(S(=O)(=O)N3CCC(C)CC3)cc2)c1	i	16	i	8	.	.
c1cncc(N=c2scc(-c3cccc4ccccc34)n2CCCn2ccnc2)c1	i	-3	8.2*	2	7	i
